Test results reported in ChEMBL document CHEMBL4422684, “Identification of novel lysine demethylase 5-selective inhibitors by inhibitor-based fragment merging strategy” (Bioorg Med Chem, 2019).

Tests used:
[1] = molecular target: Lysine-specific demethylase 5A (Homo sapiens, UniProt P29375); assay: Potency index, ratio of CPI-455 IC50 to test compound IC50 for human C-terminal FLAG-tagged KDM5A (1 to 1090 residues) expressed in baculovirus infected Sf9 insect cells
[2] = molecular target: T1, Lysine-specific demethylase 4A (Homo sapiens, UniProt O75164); assay: Inhibition of human N-terminal His-tagged KDM4A (1 to 350 residues) expressed in Escherichia coli using H3(21-44)-K36(Me3)-GK(Biotin)/2-OG as substrate measured after 1 hr by Alphalisa assay
T1 sequence (O75164 whole entry): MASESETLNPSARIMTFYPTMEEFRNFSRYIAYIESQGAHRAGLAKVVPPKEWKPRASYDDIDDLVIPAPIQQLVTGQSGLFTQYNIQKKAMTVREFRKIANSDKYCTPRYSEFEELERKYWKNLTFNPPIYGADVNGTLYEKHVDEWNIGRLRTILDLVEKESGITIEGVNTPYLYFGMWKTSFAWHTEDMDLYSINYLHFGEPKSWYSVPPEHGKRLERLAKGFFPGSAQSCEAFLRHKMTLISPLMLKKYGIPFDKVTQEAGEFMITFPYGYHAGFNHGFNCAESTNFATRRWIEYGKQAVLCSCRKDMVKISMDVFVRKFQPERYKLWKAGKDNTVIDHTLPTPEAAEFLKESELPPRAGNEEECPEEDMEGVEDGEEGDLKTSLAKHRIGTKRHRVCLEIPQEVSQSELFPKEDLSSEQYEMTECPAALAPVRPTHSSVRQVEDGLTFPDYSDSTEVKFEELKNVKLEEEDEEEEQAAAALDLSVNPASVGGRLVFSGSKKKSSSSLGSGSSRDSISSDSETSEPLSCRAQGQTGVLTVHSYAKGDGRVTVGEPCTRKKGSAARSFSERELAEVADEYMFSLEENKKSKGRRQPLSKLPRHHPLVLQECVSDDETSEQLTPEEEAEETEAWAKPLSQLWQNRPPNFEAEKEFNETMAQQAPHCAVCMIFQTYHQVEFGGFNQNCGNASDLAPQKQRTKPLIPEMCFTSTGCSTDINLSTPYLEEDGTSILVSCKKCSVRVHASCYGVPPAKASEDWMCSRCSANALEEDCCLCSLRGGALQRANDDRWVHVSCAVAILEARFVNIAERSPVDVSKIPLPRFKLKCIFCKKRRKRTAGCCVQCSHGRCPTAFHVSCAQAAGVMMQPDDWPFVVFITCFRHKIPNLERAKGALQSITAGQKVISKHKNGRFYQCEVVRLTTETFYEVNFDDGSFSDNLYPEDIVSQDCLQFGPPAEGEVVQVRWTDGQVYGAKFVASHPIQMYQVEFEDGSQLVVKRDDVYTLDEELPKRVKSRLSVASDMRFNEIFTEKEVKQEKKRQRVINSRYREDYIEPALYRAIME
How it was run: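 AlphaLISA demethylase assay in 50 mM HEPES pH 7.5, 0.1% BSA, 0.01% Tween 20 with DMSO. Enzyme and inhibitor combined, then peptide plus 2-OG (50 µM), Fe(II) (5 µM) and ascorbate (100 µM) in the added mix; 1 h at room temperature with shaking.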

Lysine-specific demethylase 5A, sequence (P29375 whole entry, the tested form may be a part): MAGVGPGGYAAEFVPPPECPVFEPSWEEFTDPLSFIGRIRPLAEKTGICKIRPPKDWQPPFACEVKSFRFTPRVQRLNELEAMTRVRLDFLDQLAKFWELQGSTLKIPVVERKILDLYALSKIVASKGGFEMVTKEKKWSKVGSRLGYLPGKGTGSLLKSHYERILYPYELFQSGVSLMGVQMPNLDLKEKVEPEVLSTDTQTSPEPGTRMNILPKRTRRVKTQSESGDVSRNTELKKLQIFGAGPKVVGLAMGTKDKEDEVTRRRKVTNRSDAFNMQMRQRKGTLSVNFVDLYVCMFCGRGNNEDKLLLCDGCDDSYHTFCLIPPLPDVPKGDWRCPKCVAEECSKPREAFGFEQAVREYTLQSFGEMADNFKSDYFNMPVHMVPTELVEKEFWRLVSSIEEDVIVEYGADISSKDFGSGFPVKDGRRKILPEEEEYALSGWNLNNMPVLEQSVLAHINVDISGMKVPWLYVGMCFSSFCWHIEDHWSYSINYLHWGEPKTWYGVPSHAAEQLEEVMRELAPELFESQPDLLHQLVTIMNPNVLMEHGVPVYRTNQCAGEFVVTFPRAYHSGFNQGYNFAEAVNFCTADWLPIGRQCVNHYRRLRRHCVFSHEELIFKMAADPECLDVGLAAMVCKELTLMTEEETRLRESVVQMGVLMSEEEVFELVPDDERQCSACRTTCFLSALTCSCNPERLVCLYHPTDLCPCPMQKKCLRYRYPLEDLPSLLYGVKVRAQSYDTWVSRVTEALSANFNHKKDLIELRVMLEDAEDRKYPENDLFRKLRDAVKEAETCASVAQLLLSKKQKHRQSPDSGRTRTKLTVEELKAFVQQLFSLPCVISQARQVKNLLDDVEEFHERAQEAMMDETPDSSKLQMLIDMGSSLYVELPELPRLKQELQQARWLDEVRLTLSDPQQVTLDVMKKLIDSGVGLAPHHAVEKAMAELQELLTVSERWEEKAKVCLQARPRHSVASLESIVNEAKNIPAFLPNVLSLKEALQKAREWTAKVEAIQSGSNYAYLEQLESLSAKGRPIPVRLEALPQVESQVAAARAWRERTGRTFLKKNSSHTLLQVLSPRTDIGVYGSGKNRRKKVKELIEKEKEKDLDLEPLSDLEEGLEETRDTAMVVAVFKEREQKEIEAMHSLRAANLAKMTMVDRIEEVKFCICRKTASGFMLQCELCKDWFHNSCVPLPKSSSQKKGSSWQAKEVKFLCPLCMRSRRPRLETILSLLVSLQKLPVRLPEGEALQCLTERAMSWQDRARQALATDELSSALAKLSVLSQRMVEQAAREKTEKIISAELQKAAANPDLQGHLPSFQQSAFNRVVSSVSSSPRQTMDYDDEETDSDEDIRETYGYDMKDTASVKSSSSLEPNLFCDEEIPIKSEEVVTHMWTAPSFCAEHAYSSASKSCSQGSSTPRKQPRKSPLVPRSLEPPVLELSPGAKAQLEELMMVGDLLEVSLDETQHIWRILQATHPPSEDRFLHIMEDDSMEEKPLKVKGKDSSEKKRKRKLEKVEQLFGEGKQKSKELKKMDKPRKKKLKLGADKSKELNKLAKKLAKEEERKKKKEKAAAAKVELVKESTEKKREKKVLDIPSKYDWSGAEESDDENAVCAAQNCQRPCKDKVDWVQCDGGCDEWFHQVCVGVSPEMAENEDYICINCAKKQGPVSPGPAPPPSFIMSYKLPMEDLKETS

A Ratio IC50 [1] of 22 and an IC50 [2] of 25 µM were found for `CCCCCCN(C)Cc1ccc(-c2[nH]c3c(C#N)cnn3c(=O)c2C(C)C)cc1` in this work.
